Data on seven molecules can be found in paper PMC3967098 (Journal of medicinal chemistry, 2008).

Assay [1] relates to FRET-tagged duplex DNA sequence. In words: FRET melting assay, duplex DNA. Format: binding.
Assay [2] has as its system hTel quadruplex (human telomere). In words: SPR equilibrium binding, hTel quadruplex. The following applies: strong binding site; 25°C, HEPES 100mM KCl pH 7.3. Summed up:
(§1)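 5′-Biotinylated quadruplex oligonucleotides were captured on a streptavidin chip to 350-400 RU, with a blank reference flow cell. Runs used 10mM HEPES, 100mM KCl, 3mM EDTA and P20 surfactant (pH 7.3) at 25°C. Ligand (1nM–10µM) was injected at 50µl/min for 5–10 min to steady state, then buffer for 10 min. The surface was regenerated with 10mM glycine pH 2.0, and KA came from nonlinear least-squares fitting.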

The test system of assay [3] is c-kit1 quadruplex. Kind of assay: SPR equilibrium binding, c-kit1 quadruplex. Also noted: species or system human. The following applies: strong binding site; 25°C. An outline of the steps: as §1
Assay [4] relates to c-kit2 quadruplex. Kind of assay: SPR equilibrium binding, c-kit2 quadruplex. The following applies: strong binding site; 25°C. Also noted: species or system human. Summed up:
as §1

The subject of assay [5] is c-myc quadruplex. Kind of assay: SPR equilibrium binding, c-myc quadruplex. Also on record: species or system human. The following applies: for SPR Ligand KA for a single-site fit, c-myc: strong binding site, 25°C. Summed up:
as §1

Assay [6] deals with MCF7 cells. In words: Long-term. Format: cell-based, human. The following applies: 1 week MCF7. Summed up:
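MCF7 cells (1×10^5 seeded, supplemented DMEM, 37 °C, 5% CO2) were exposed for 1 week to two sub-cytotoxic ligand concentrations, re-dosed twice weekly, alongside a media-only control. Cells were counted by haemocytometer, and population doublings were calculated as n = (log Pn – log P0)/log2, where P0 is the seeding density. Values are reported ± sd.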

Assay [7] deals with MCF7 cells. In words: Assessment of chromosomal end-end fusions. Format: cell-based, human. The following applies: 1 week, data not shown.
Assay [8] relates to hTel quadruplex (human telomere). The following applies: strong binding site; cited from earlier work.
Assay [9] relates to DNA hairpin duplex. The following applies: cited from earlier work.
For assay [10], the system named is MCF7 breast adenocarcinoma cell line. The following applies: read-out: SRB IC50, MCF7; cited from earlier work.
In assay [11] the test system is A549 non-small cell lung carcinoma cell line. Conditions: read-out: SRB IC50, A549; cited from earlier work.

Where two headings read alike, the source gives them in different places.

With `O=C(CN1CCCC1)Nc1ccc(NC(=O)c2cccc(NC(=O)Nc3cccc(C(=O)Nc4ccc(NC(=O)CN5CCCC5)cc4)c3)c2)cc1` [9a, 1,3-bis(3-(4-(2-(pyrrolidin-1-yl)acetamido)phenylcarbamoyl)phenyl)urea], the “FRET ΔTm at a 1μM ligand concentration, Duplex” value (from here on “FRET ΔTm”) in [1] turned out to be 0.0 ± 0.6 °C. Moreover, the “SPR Ligand KA for a single-site fit, hTel” value (“SPR Ligand KA … hTel” for short) in assay [2] was 1.4e+06 M⁻¹. Besides, the “SPR Ligand KA for a single-site fit, c-kit1” value (“SPR Ligand KA … c-kit1” for short) in assay [3] worked out at 2.1e+06 M⁻¹. The “SPR Ligand KA for a single-site fit, c-kit2” value (“SPR Ligand KA … c-kit2” for short) in [4] was 5.1e+06 M⁻¹. In addition, in assay [5] (relative to the other quadruplexes), the “selectivity for the c-myc quadruplex (SPR)” value is listed as around 3 fold. For the same molecule, the “SPR Ligand KA for a single-site fit, c-myc” value (“SPR Ligand KA … c-myc” for short) in [5] was 1.4e+07 M⁻¹. Also, the “PD (population doublings)” value in [6] (5.00 μM) stood at 3.79 ± 0.12; in [6] (10.00 μM) it was 3.00 ± 0.38.

Regarding `O=C(CCN1CCCC1)Nc1ccc(NC(=O)c2cccc(NC(=O)Nc3cccc(C(=O)Nc4ccc(NC(=O)CCN5CCCC5)cc4)c3)c2)cc1` [9b, 1,3-bis(3-(4-(3-(pyrrolidin-1-yl)propanamido)phenylcarbamoyl)phenyl)urea], in assay [2], the “SPR Ligand KA … hTel” value was 1.1e+06 M⁻¹. Moreover, the “SPR Ligand KA … c-kit1” value in assay [3] stood at 1.4e+06 M⁻¹. The “SPR Ligand KA … c-kit2” value in assay [4] was found to be 5e+06 M⁻¹. In assay [5], the “SPR Ligand KA … c-myc” value was found to be 2.1e+06 M⁻¹. The “PD (population doublings)” value in [6] (1.00 μM) came to 4.53 ± 0.07; in assay [6] (1.75 μM) it was 4.50 ± 0.03; in [6] (2.25 μM), 2.73 ± 0.20. In assay [7], the “chromosomal end-end fusions relative to an untreated control” value is reported as “did not show significant changes”.

For `O=C(CCCN1CCCC1)Nc1ccc(NC(=O)c2cccc(NC(=O)Nc3cccc(C(=O)Nc4ccc(NC(=O)CCCN5CCCC5)cc4)c3)c2)cc1` [9c, 1,3-bis(3-(4-(4-(pyrrolidin-1-yl)butanamido)phenylcarbamoyl)phenyl)urea], in assay [1], the “FRET ΔTm” value amounted to 0.0 ± 0.6 °C. In addition, the “SPR Ligand KA … hTel” value in assay [2] is 400000 M⁻¹. The “SPR Ligand KA … c-kit1” value in assay [3] worked out at 400000 M⁻¹. For the same molecule, the “SPR Ligand KA … c-kit2” value in assay [4] is 3.1e+06 M⁻¹. The “SPR Ligand KA … c-myc” value in assay [5] turned out to be 900000 M⁻¹. The entries for the “PD (population doublings)” value in assay [6] (3.50 μM) and in assay [6] (7.00 μM) were 3.94 ± 0.24 and 3.35 ± 0.03, respectively.

As to `O=C(CCCN1CCCC1)Nc1cccc(NC(=O)c2cccc(NC(=O)Nc3cccc(C(=O)Nc4cccc(NC(=O)CCCN5CCCC5)c4)c3)c2)c1` [9f, 1,3-bis(3-(3-(4-(pyrrolidin-1-yl)butanamido)phenylcarbamoyl)phenyl)urea], in assay [1], the “FRET ΔTm” value turned out to be 0.0 ± 0.3 °C.

Consider `O=C(CCN1CCCCC1)Nc1ccc(NC(=O)c2cccc(NC(=O)Nc3cccc(C(=O)Nc4ccc(NC(=O)CCN5CCCCC5)cc4)c3)c2)cc1` [9h, 1,3-bis(3-(4-(3-(piperidin-1-yl)propanamido)phenylcarbamoyl)phenyl)urea], for which the figures for the “PD (population doublings)” value in assay [6] (2.00 μM) and in assay [6] (3.50 μM) were 3.66 ± 0.00 and 3.46 ± 0.34, respectively.

As to `O=C(CCN1CCCC1)Nc1cccc(NC(=O)c2ccc(NC(=O)Nc3ccc(C(=O)Nc4cccc(NC(=O)CCN5CCCC5)c4)cc3)cc2)c1` [10e, 1,3-bis(4-(3-(3-(pyrrolidin-1-yl)propanamido)phenylcarbamoyl)phenyl)urea], the “PD (population doublings)” value was 3.40 ± 0.26 in assay [6] (1.00 μM) and 1.81 ± 0.10 in assay [6] (2.00 μM).

Take `CN(C)c1ccc(Nc2c3ccc(NC(=O)CCN4CCCC4)cc3nc3cc(NC(=O)CCN4CCCC4)ccc23)cc1` [BRACO-19, 3,6-bis(3-pyrrolidin-1-ylpropionamido)-9-(4-dimethylaminophenylamino) acridine]: the “SPR Ligand KA … hTel” value in [8] is 3.1e+07 M⁻¹. Also, the “SPR KA, Duplex” value in assay [9] was 500000 M⁻¹. For the same molecule, the IC50 in assay [10] is 2500 nM; in assay [11], 2400 nM.
